A short description of data set [1]: Solubility of the compound at 1 mM in PBS. The following applies: buffer, 1000 µM. In kind it is physicochemical.
The species entered for data set [2] is Rattus norvegicus. Kind of data set: Protection against light-induced photoreceptor degradation in albino rat retina exposed to bright fluorescent light assessed as reduction in ONL thickness on superior side at 1 mM, intravitreally after 24 hrs. Type of data set: functional, organism-based. The method in brief: (§1)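 Albino rats got a 2 µL intravitreal injection 18 h before 24 h exposure to bright fluorescent light. Compounds insoluble in PBS 1× at 1 mM were given in DMSO 2%; PBS-soluble ones were given in PBS 1×. Untreated-unexposed and DMSO 2% groups served as controls.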

A short description of data set [3]: Solubility of the compound at 1 mM in 2% DMSO. In kind it is physicochemical. As to conditions: 1000 µM.
The species entered for data set [4] is Rattus norvegicus. Briefly: Protection against light-induced photoreceptor degradation in albino rat retina exposed to 12 hrs dark and 12 hrs light assessed as reduction in ONL thickness on inferior side at 9 mM, intravitreally after 24 hrs. Type of data set: functional, organism-based. The essentials: as §1
The nature of data set [5]: Half life in albino rat retina. Type of data set: ADME, tissue-based.
Data set [6] is filed under the species Rattus norvegicus. Briefly: Protection against light-induced photoreceptor degradation in albino rat retina exposed to 12 hrs dark and 12 hrs light assessed as reduction in ONL thickness at 1 mM, intravitreally after 24 hrs. Type of data set: functional, organism-based. The essentials: as §1
The species entered for data set [7] is Rattus norvegicus. Briefly: Protection against light-induced photoreceptor degradation in albino rat retina exposed to 12 hrs dark and 12 hrs light assessed as reduction in ONL thickness on superior side at 9 mM, intravitreally after 24 hrs. Type of data set: functional, organism-based. The essentials: as §1

The source made the active and inactive calls. The calls are words filed in the database; no cut-off is given here.

Regarding `CC(C)CCC[C@@H](C)[C@H]1CC[C@H]2[C@@H]3CC=C4C[C@@H](OCCC(=O)NCC(C)(C)/[N+]([O-])=C/c5ccc(CNC(=O)[C@@H](O)[C@H](O)[C@H](O[C@@H]6O[C@H](CO)[C@H](O)[C@H](O)[C@H]6O)[C@@H](O)CO)cc5)CC[C@]4(C)[C@H]3CC[C@]12C`, the solubility result is given as “Insoluble” in data set [1] and “soluble” in data set [3]. Besides, the result in data set [2] was inactive.

With `CC(C)CCC[C@@H](C)[C@H]1CC[C@H]2[C@@H]3CC=C4C[C@@H](OCCC(=O)NCc5ccc(/C=[N+](\[O-])C(C)(C)CNC(=O)[C@@H](O)[C@H](O)[C@H](O[C@@H]6O[C@H](CO)[C@H](O)[C@H](O)[C@H]6O)[C@@H](O)CO)cc5)CC[C@]4(C)[C@H]3CC[C@]12C`, the solubility result in data set [1] is reported as “Insoluble”; in data set [3], “soluble”. Moreover, the outcome in data set [2] was Active.

For the compound `CC(C)(C)/[N+]([O-])=C/c1ccccc1`, the outcome in data set [4] and in data set [7] was Active. The compound also had a half-life in data set [5] of 2 h. In data set [6], the result was inactive.

Values taken from ChEMBL document CHEMBL1629434, “Cholesterol-based α-phenyl-N-tert-butyl nitrone derivatives as antioxidants against light-induced retinal degeneration” (Bioorg Med Chem Lett, 2010).
